# Test results published in PubChem BioAssay.
# Calls of active or inactive are those of the source.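 How the source made its calls, unless noted: active means inhibition above 20% together with a positive visual image hit; inconclusive means visual image hit but inhibition not above 20%; inactive means no visual image hit.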
# Key:
# [1] = inhibitors of TNFa-induced NFkB p65 translocation, primary screen, imaging, HUVEC, MLSMR starter and 10KST1 sets (AID 438); details: HUVEC TNFa-induced p65 nuclear translocation; cell count: measured here: nuclei count (cytotoxicity indicator), at 2.08 µM; inhibition: at 2 µM, stronger effect = higher value, 0% TNFa-plus-vehicle, 100% no-TNFa wells;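 further: compound added about 3h40 before a 20 min TNFalpha stimulation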;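 on inhibition: signal is the nuclear over cytoplasmic p65 intensity ratio per well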
# [2] = reduction of polyQ htt aggregates in cells – imaging, exon1htt(103Q)mCFP cells, high-content imaging, primary screen (AID 483;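 active means visual image review flags a hit and inhibition of aggregation exceeds 20%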;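 further: compound exposure lasted 3 days before fixation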;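 on nuclei count: percent of the per-plate median nuclei count of sample wells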); details: exon1htt(103Q)mCFP cell line, aggregate imaging, at 2 µM; inhibition of aggregation: stronger effect = higher value; nuclei count: measured here: cell count, toxicity
# [3] = endothelial E-selectin expression blockers – imaging, HUVEC, immunofluorescence, MLSMR starter and 10KST1 sets, primary screen (AID 487;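 active means visually confirmed hit in the image check and inhibition above 20%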;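 on inhibition: signal is fraction of cell area covered by stained E-selectin grains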;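 on nuclei count: 100% = median nuclei count of all wells on the same plate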); details: HUVEC TNFalpha-induced E-selectin immunofluorescence imaging, at 2 µM; inhibition: stronger effect = higher value; nuclei count: measured here: cell number, toxicity
# [4] = target: Voltage-gated potassium channel subunit beta-2 (Rattus norvegicus) (UniProt P62483); experiment: inhibitors of rat Kvbeta2 reductase activity – biochemical, NADPH fluorescence, primary screen (AID 622;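 active means fluorescence slope higher than the sample average by over 3 SD, cut at about -0.22 in these data, passing the limit was not always enough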;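 further: slope of raw intensity against log time taken from 70 to 1610 s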); details: recombinant KvBeta, 4-cyanobenzaldehyde reduction, at 10 µM, stronger effect = higher value
# Chain of Voltage-gated potassium channel subunit beta-2 (Rattus norvegicus) (P62483 whole entry, looked up): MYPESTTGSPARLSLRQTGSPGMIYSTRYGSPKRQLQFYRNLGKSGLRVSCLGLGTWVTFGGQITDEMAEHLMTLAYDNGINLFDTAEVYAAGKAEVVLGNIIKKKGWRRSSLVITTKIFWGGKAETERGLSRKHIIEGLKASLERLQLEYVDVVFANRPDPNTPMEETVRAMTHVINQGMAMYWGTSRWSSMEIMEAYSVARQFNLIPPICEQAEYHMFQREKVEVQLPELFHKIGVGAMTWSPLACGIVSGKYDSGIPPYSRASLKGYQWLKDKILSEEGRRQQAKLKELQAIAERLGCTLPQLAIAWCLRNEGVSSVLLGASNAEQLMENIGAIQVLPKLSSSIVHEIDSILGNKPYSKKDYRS
# [5] = target: Voltage-gated potassium channel subunit beta-2 (Rattus norvegicus) (UniProt P62483); experiment: enhancers of rat Kvbeta2 NADPH turnover – biochemical, NADPH fluorescence, primary screen (AID 623;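 active means NADPH fluorescence slope more negative than the mean of all samples by about 3 SD, 99.7% confidence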;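 further: fluorescence intensity change per second fitted from 20 to 320 s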); details: Recombinant KvBeta, NADPH fluorescence decrease slope, 10 min; at 10 µM; stronger effect = lower value
# [6] = target: Muscarinic acetylcholine receptor M4 (Homo sapiens) (UniProt P08173); experiment: M4-linked GIRK flux change, two-sided – cell-based, HEK293 M4/GIRK, thallium flux, BTC-AM, M4 allosteric agonist project, primary screen (AID 625;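 active means fluorescence slope after compound addition differing from the mean of all tested samples at 99.7% confidence, mostly higher but some lower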;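 further: thallium influx through GIRK channels coupled to M4 in HEK293 cells with BTC-AM dye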); details: at 10 µM, actives lie on both sides
# Chain of Muscarinic acetylcholine receptor M4 (Homo sapiens) (P08173 whole entry, looked up): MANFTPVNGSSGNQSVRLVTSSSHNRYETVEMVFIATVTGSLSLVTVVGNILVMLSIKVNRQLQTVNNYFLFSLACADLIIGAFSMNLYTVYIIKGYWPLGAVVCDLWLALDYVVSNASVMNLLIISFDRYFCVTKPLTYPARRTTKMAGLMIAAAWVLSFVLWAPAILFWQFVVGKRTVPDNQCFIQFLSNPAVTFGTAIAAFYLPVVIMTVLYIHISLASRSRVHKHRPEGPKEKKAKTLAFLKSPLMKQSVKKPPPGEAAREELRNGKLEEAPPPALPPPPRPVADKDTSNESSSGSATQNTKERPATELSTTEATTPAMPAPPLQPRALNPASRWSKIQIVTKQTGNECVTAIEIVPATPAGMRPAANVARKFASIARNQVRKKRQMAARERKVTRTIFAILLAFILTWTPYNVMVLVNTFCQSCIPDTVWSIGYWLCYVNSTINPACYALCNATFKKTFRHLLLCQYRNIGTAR
# How it was run: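 System: HEK293 cells with M4 receptor and GIRK channels | Incubation: Cells overnight at 37 °C, BTC-AM loading 1 h, reads 2 min total | Technique: Kinetic BTC-AM fluorescence sampled at 1 Hz, 10 s pre-addition baseline | Measure: Post-addition slope, 15–24 s, of baseline-normalized fluorescence | Control set: Carbachol positive, DMSO negative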
# [7] = blockers of RIG-like receptor reporter activation – cell-based, Sendai virus stimulus, luciferase, 10K MLSCN set, TLR/RLR signaling modifier project, primary screen (AID 602276;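 active means inhibition at or above 50% at 10 µM; inactive means inhibition below 50%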;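 further: firefly luciferase from ISG56 promoter only with Renilla not read in this screen; 0% = Sendai virus plus DMSO and 100% = medium plus DMSO without virus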); details: HEK293 RL24 IRF3 luciferase reporter, at 10 µM, stronger effect = higher value
# [8] = TLR3 IRF3 reporter activation blockers – cell-based, poly I:C stimulus, luciferase, 10K MLSCN set, primary screen (AID 602277;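 active means inhibition of the reporter signal at or above 50%; inactive means inhibition below 50%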); details: HEK293-TLR3 RL24 IRF3 luciferase reporter, at 10 µM, stronger effect = higher value
SMILES,cell count [1],inhibition [1],inhibition of aggregation [2],nuclei count [2] [%],inhibition [3],nuclei count [3] [%],fluorescence slope [4],NADPH fluorescence slope [5],fluorescence slope [6],inhibition [7],inhibition [8]
CCC(C)OC(=O)n1ccc(C(=O)Nc2nccs2)n1 (stereo not drawn),604,-8.2% (inactive),8.2% (inactive),95,-79.6% (inactive),131,-0.575 (inactive),-1.9e-05 (inactive),0.00527 (inactive),-5.02% (inactive),-27.4% (inactive)
CCOC(=O)C1=C(CC)Nc2ccccc2N=C1NC(=O)Nc1ccccc1OC,485,-12.3% (inactive),7.2% (inactive),116,-15% (inactive),119,-0.593 (inactive),2.9e-06 (inactive),0.00703 (inactive),26.2% (inactive),38.4% (inactive)
O=C(c1cccn2c(=O)c3cc(Cl)ccc3nc12)N1CCOCC1,488,-23.1% (inactive),10% (inactive),106,-117% (inactive),140,-0.027 (inactive),8.6e-06 (inactive),0.00457 (inactive),7.46% (inactive),19.6% (inactive)
CCOc1cccc(Oc2ccc(C(F)(F)F)cn2)c1,664,-8% (inactive),-17.4% (inactive),120,8.4% (inactive),97.3,-0.526 (inactive),1.7e-05 (inactive),0.00424 (inactive),5.91% (inactive),3.43% (inactive)
O=C(NC(NC1CCS(=O)(=O)C1)C(=O)c1cccs1)c1ccccc1 (stereo not drawn),269,3.9% (inactive),0.8% (inactive),101,12.8% (inactive),96.3,-0.572 (inactive),-2.1e-05 (inactive),0.00591 (inactive),7.41% (inactive),18.4% (inactive)
COC(=O)Nc1ccc(C)cc1NC(=O)OC,624,-20.8% (inactive),-13.1% (inactive),98.6,16% (inactive),86.5,-0.574 (inactive),2.5e-05 (inactive),0.00692 (inactive),-9.05% (inactive),-6.68% (inactive)
CCCN(CCC)C(=O)CSc1nc2ccccc2c(=O)n1C1CCCC1,475,3% (inactive),-13.4% (inactive),93.4,-7.5% (inactive),117,-0.452 (inactive),-1.1e-05 (inactive),0.00476 (inactive),15.9% (inactive),10.1% (inactive)
Cc1ccc(S(=O)(=O)N2CCCC2C(=O)OCc2ccco2)cc1 (stereo not drawn),411,-8.4% (inactive),-7.8% (inactive),99,-0.1% (inactive),102,-0.499 (inactive),-4e-05 (inactive),0.005 (inactive),-9.42% (inactive),-8.59% (inactive)
CN(C)c1ccc(NC(=O)CSCc2nc3c(nnn3Cc3ccc(F)cc3)c(=O)[nH]2)cc1,579,7.1% (inactive),-8.4% (inactive),105,-72.4% (inactive),114,-0.204 (inactive),-6.4e-06 (inactive),0.00529 (inactive),10.7% (inactive),15.6% (inactive)
O=C(NCCN1CCCC1)C1COc2ccccc2O1 (stereo not drawn),511,-0.5% (inactive),-4.3% (inactive),73.8,-28.7% (inactive),100,-0.587 (inactive),-3.1e-05 (inactive),0.0064 (inactive),1.21% (inactive),11.8% (inactive)
N#Cc1c(NC(=O)CSc2nc(N)cc(=O)[nH]2)sc2c1CCCCCC2,728,-14% (inactive),-2% (inactive),115,-105% (inactive),122,-0.578 (inactive),-3.4e-05 (inactive),0.00398 (inactive),-11.2% (inactive),-48.5% (inactive)
Cc1nnc(N(Cc2ccco2)C(=O)c2cccc(C#N)c2)s1,428,7.3% (inactive),9.6% (inactive),101,11.7% (inactive),111,-0.569 (inactive),-1.4e-05 (inactive),0.00607 (inactive),-0.114% (inactive),5.23% (inactive)
CCOC(=O)c1cccc(NC(=O)Cn2cnc3c2c(=O)n(C)c(=O)n3C)c1,467,10.1% (inactive),2.8% (inactive),123,2.2% (inactive),114,-0.261 (inactive),-7e-06 (inactive),0.00582 (inactive),-6.03% (inactive),-6.74% (inactive)
Cc1nnc(SCC(=O)NC(C)(C)C)n1CCc1ccccc1,677,2.8% (inactive),-3.9% (inactive),109,-20.1% (inactive),135,-0.512 (inactive),-4.5e-05 (inactive),0.00442 (inactive),11.7% (inactive),8.89% (inactive)
Cn1cnnc1Sc1nc2c(c(=O)n(C)c(=O)n2C)n1C,613,-33.7% (inactive),11.6% (inactive),90.4,-50.7% (inactive),100,-0.547 (inactive),2.3e-05 (inactive),0.00524 (inactive),-1.17% (inactive),9.62% (inactive)
COc1ccc(C2CC(=O)c3cnc(NC(=O)c4ccccc4OC)nc3C2)c(OC)c1 (stereo not drawn),434,-6.7% (inactive),15% (inactive),94.2,-80.1% (inactive),107,-0.459 (inactive),0.000189 (inactive),0.00664 (inactive),14.1% (inactive),6.68% (inactive)
COc1ccc(Cn2c(C)nc3c(c2=O)c2nc4ccccc4nc2n3Cc2ccco2)cc1,375,-0.6% (inactive),-1.8% (inactive),100,-42.4% (inactive),119,-0.368 (inactive),-4.4e-06 (inactive),0.00431 (inactive),23.6% (inactive),9.91% (inactive)
CCOC(=O)c1cc2oc(C)cc2n1CC(=O)OC1CCCCC1,353,5.3% (inactive),-10.9% (inactive),110,-13.6% (inactive),102,-0.584 (inactive),-2.1e-06 (inactive),0.00678 (inactive),1.83% (inactive),16.4% (inactive)
CCOc1ccc2c(c1)sc1nc(C(=O)OC)cc(=O)n12,432,7.5% (inactive),-10.2% (inactive),109,-0.5% (inactive),108,-0.175 (inactive),-1.7e-05 (inactive),0.00476 (inactive),13.7% (inactive),19.3% (inactive)
Cc1ccc(CNC(=O)CSc2n[nH]c(N)n2)cc1,498,-7.2% (inactive),20% (inactive),44.8,-21.8% (inactive),136,-0.579 (inactive),-6.4e-05 (inactive),0.00347 (inactive),15.9% (inactive),20.6% (inactive)
Cc1nnc(NC2CCCCC2)[nH]c1=O,358,5.3% (inactive),-1.6% (inactive),103,-59.1% (inactive),115,-0.592 (inactive),-3.6e-05 (inactive),0.00733 (inactive),12.6% (inactive),14.5% (inactive)
O=c1c[n+]([O-])c2ccccc2n1OCc1ccccn1,649,-0.8% (inactive),-17.9% (inactive),103,-73% (inactive),106,-0.464 (inactive),2.5e-05 (inactive),0.00798 (inactive),-4.06% (inactive),-7.39% (inactive)
COc1ccc(-c2noc(CN3C(=O)c4ccccc4C3=O)n2)cc1,551,8.9% (inactive),4.4% (inactive),90.5,-19.9% (inactive),108,-0.551 (inactive),-4.8e-05 (inactive),0.00296 (inactive),0.341% (inactive),-2.38% (inactive)
COc1ccc(CC(=O)OCc2nnc(C3COc4ccccc4O3)o2)cc1OC (stereo not drawn),440,-1.1% (inactive),-0.3% (inactive),91.8,-48% (inactive),85.8,-0.405 (inactive),1.8e-05 (inactive),0.00765 (inactive),7.17% (inactive),9.19% (inactive)
Nc1cc(C(=O)O)ccc1Nc1ccccc1,423,-9.8% (inactive),20.7% (inactive),86.5,15.1% (inactive),101,-0.557 (inactive),-4.4e-06 (inactive),0.0056 (inactive),-4.17% (inactive),-19% (inactive)
COc1ccc(CC(NC(C)=O)C(=O)NC2CCN(C(=O)Nc3ccc(C#N)cc3)CC2)cc1OC (stereo not drawn),312,-1.9% (inactive),-14.4% (inactive),102,-29.9% (inactive),112,-0.415 (inactive),8.5e-05 (inactive),0.00714 (inactive),14.2% (inactive),14.3% (inactive)
O=C(OCc1cc2ccccc2[nH]c1=O)c1ccncc1,826,-3.9% (inactive),25.6% (inactive),104,-66% (inactive),115,-0.536 (inactive),-4.4e-05 (inactive),0.00554 (inactive),19.9% (inactive),23.1% (inactive)
CCC1Oc2ccccc2N(CC(=O)Nc2ccc(OC)cc2OC)C1=O (stereo not drawn),726,44.3% (active),-17.4% (inactive),117,-57% (inactive),127,-0.533 (inactive),-0.000132 (inactive),0.00464 (inactive),-2.59% (inactive),4.28% (inactive)
